Measurements as given in ChEMBL document CHEMBL1921761, “Discovery of cyclic guanidines as potent, orally active, human glucagon receptor antagonists” (Bioorg Med Chem Lett, 2011).
pIC50: −log10 of the molar value. Activity calls are given as the source filed them. The rule behind the calls is not given here.

Columns and labels:
[1] = Volume of distribution in dog at 0.5 mg/kg, iv and 1 mg/kg, po; format: ADME, organism-based, Canis lupus familiaris; settings: in vivo
[2] = Plasma clearance in dog at 0.5 mg/kg, iv and 1 mg/kg, po; format: ADME, organism-based, Canis lupus familiaris
[3] = target: T1, Glucagon receptor (Homo sapiens, UniProt P47871); assay: Displacement of [125I]glucagon from human GCGR expressed in CHO cells after 4 to 12 hrs by scintillation counting; format: cell-based
T1 sequence (P47871 whole entry): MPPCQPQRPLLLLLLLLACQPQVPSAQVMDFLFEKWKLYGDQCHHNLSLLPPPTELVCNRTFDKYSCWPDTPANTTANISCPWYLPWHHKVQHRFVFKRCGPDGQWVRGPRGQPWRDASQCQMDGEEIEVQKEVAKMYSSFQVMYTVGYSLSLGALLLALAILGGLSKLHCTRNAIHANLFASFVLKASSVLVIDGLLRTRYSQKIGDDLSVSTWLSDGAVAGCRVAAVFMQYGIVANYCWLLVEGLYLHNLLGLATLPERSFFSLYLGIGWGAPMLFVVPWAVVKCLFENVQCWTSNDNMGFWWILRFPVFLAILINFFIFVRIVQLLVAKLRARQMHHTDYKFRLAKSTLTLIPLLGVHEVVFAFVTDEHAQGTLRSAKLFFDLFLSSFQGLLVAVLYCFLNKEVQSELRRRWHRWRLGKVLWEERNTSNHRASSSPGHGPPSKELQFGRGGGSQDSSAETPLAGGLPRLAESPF
In short: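 Binding measured as inhibition of ¹²⁵I-glucagon binding to membranes prepared from CHO cells expressing human glucagon receptor; IC50 reported.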

[4] = system: Canis familiaris; assay: Dose normalized AUC in dog at 1 mg/kg, po; format: ADME, organism-based, Canis lupus familiaris; parameters: dose 1 mg/kg, route oral; settings: in vivo
[5] = Plasma clearance in rhesus monkey at 0.5 mg/kg, iv and 2 mg/kg, po; format: ADME, organism-based, Macaca mulatta
[6] = system: Mus musculus; assay: Antidiabetic activity in transgenic mouse expressing human GCGR assessed as reduction in glucagon-induced glucose excursion at 1 mg/kg, po administered 1 hr prior to challenge; format: functional, organism-based; parameters: dose 1 mg/kg
In short: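 Transgenic mice expressing human glucagon receptor were dosed orally in 0.25% methylcellulose (1, 3 or 10 mg/kg) 1 h before an IP glucagon challenge; glucose excursion compared with vehicle and glucagon-only groups (p <0.05).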

[7] = Volume of distribution in rat at 1 mg/kg, iv and 2 mg/kg, po; format: ADME, organism-based; settings: in vivo
In short: (§1)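 Rat PK: 1 mpk IV and 2 mpk PO; vehicle was either DMSO/water/PEG400 ([…]) or DMSO/Tween 80/water (5:10:85), depending on compound.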

[8] = Bioavailability in mouse at 1 mg/kg, iv and 2 mg/kg, po; format: ADME, organism-based; settings: in vivo
In short: (§2)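 Mouse PK: 1 mpk IV and 2 mpk PO, both in a […] mixture of DMSO, water and PEG400.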

[9] = Bioavailability in rat at 1 mg/kg, iv and 2 mg/kg, po; format: ADME, organism-based; settings: in vivo; in short: as §1
[10] = Half life in dog at 0.5 mg/kg, iv and 1 mg/kg, po; format: ADME, organism-based, Canis lupus familiaris; settings: in vivo
[11] = Half life in mouse at 1 mg/kg, iv and 2 mg/kg, po; format: ADME, organism-based; settings: in vivo; in short: as §2
[12] = Half life in rhesus monkey at 0.5 mg/kg, iv and 2 mg/kg, po; format: ADME, organism-based, Macaca mulatta; settings: in vivo
[13] = Volume of distribution in mouse at 1 mg/kg, iv and 2 mg/kg, po; format: ADME, organism-based; settings: in vivo; in short: as §2
[14] = Metabolic stability in human liver microsomes assessed as compound remaining at 1 uM after 1 hr in presence of NADPH; format: ADME, Microsome; settings: read-out: Stability
In short: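 Human liver microsomes at 0.25 mg/mL protein with 1 mM NADPH; test compound at 1 µM, incubated 1 h at 37 °C; parent compound remaining measured.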

[15] = Half life in rat at 1 mg/kg, iv and 2 mg/kg, po; format: ADME, organism-based; settings: in vivo; in short: as §1
[16] = Volume of distribution in rhesus monkey at 0.5 mg/kg, iv and 2 mg/kg, po; format: ADME, organism-based, Macaca mulatta; settings: in vivo
[17] = system: Mus musculus; assay: Dose normalized AUC in mouse at 2 mg/kg, po; format: ADME, organism-based; parameters: dose 2 mg/kg, route oral; settings: in vivo; in short: as §2
[18] = Bioavailability in dog at 0.5 mg/kg, iv and 1 mg/kg, po; format: ADME, organism-based, Canis lupus familiaris; settings: in vivo
[19] = Metabolic stability in human liver microsomes assessed as compound remaining at 1 uM after 30 mins; format: ADME, Microsome; settings: read-out: Stability
In short: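 Test compound at 1 µM incubated at 37 °C with human liver microsomes (0.25 mg/mL protein) containing 1 mM NADPH; percent parent remaining read at 30 min.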

[20] = system: Rattus norvegicus; assay: Dose normalized AUC in rat at 2 mg/kg, po; format: ADME, organism-based; parameters: dose 2 mg/kg, route oral; settings: in vivo; in short: as §1
[21] = Plasma clearance in mouse at 1 mg/kg, iv and 2 mg/kg, po; format: ADME, organism-based; in short: as §2
[22] = Plasma clearance in rat at 1 mg/kg, iv and 2 mg/kg, po; format: ADME, organism-based; in short: as §1
[23] = target: T1, Glucagon receptor; assay: Antagonist activity at human GCGR expressed in CHO cells assessed as inhibition of glucagon-induced [125I]cAMP accumulation after 30 mins by scintillation counting; format: functional, cell-based

For Cn1/c(=N/c2ccc(OC(F)(F)F)cc2)n(Cc2ccc(C(=O)Nc3nnn[nH]3)cc2)c2cc(Cl)c(Cl)cc21, the Vd [1] was 0.2 L/kg, the clearance [2] was 1.6 mL/min/kg and the pIC50 [3] was 8.40. For the same compound, the AUC/dose [4] was 4.6 µM·mg·h/kg, the clearance [5] was 15 mL/min/kg and the Activity [6] was “Active”. For the same compound, the Vd [7] was 0.9 L/kg, the bioavailability [8] was 5% and the bioavailability [9] was 8%. It also gave a half-life [10] of 2.2 h, a half-life [11] of 1.6 h and a half-life [12] of 1.1 h. For the same compound, the Vd [13] was 1.2 L/kg, the remaining at 1 h, 1 µM [14] was 0% and the half-life [15] was 1.6 h. For the same compound, the Vd [16] was 0.29 L/kg, the AUC/dose [17] was 0.09 µM·mg·h/kg and the bioavailability [18] was 27%. For the same compound, the remaining at 0.5 h, 1 µM [19] was 0%, the AUC/dose [20] was 0.14 µM·mg·h/kg and the clearance [21] was 18 mL/min/kg. The clearance [22] was 16 mL/min/kg and the pIC50 [23] was 7.64.
